Measurements from ChEMBL document CHEMBL1127051, “Vanilloids. 1. Analogs of capsaicin with antinociceptive and antiinflammatory activity” (J Med Chem, 1993).

What was measured:
Mus musculus [1] = test: Percentage inhibition in mouse by using Croton oil-inflamed mouse ear test (topical dosing).; format: functional; parameters: concentration or dose not given beside the values
Procedure, shortened: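 Male Cox ICR mice (25–35 g), 10 per group. Left ear given 25 μL of 1% compound in ethanol, repeated ~17 h later; 1 h after that, both ears given 25 μL 2% croton oil. After 4 h, 5 mm ear punches weighed. % inhibition = [(C − T1)/C]×100, using left-minus-right weight differences versus vehicle controls.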

Rattus norvegicus [2] = test: Percentage analgesia by rat hot plate test after oral administration at 300 mg/kg.; format: functional
Procedure, shortened: (§1)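 Rats fasted 18 h, prescreened on a 55 ± 0.5 °C hot plate (latency <12 s, else lowest <30 s) to set the 0 h value. Groups of 8 dosed orally in sesame oil (1 mL/200 g); latency read at 1.5, 3, 5 h (24 h if persisting). %analgesia = [(LT(t) − LT(0))/(60 − LT(0))]×100, taken at the time of maximal latency.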

Mus musculus [3] = test: Latency time measured by mouse hot plate test after subcutaneous administration at 200 mg/kg; format: functional; parameters: unit: s
Procedure, shortened: (§2)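 Male CF-1 mice, 8 per group, given test agent sc in 0.2 mL ethanol/Tween-80/saline (10/10/80); dose 0.68 mmol (200 mg/kg for capsaicin). Placed on copper surface held at 55 ± 0.5 °C. Paw-response latency (s) reported as group mean ± SD; pretest latency ~5 s.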

[4] = (§3) Acute toxicity after intraperitoneal dose at 200 mg/kg in mice; format: organism-based; parameters: dose 200 mg/kg, route intraperitoneal; conditions: mouse, in vivo, ip, read-out: Lethality
Procedure, shortened: (§4)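 Single intraperitoneal dose at the listed mg/kg; acute toxicity scored as % lethality = number of deaths / number of animals dosed, 7–10 animals per group.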

Mus musculus [5] = species on record: Mus musculus; test: Ratio of the number of responders to the number of animals tested; 6/8; format: functional
[6] = Acute toxicity after intraperitoneal dose at 15 mg/kg in mice; format: organism-based; parameters: dose 15 mg/kg, route intraperitoneal; conditions: mouse, in vivo, ip, read-out: Lethality; procedure, shortened: as §4
Mus musculus [7] = species on record: Mus musculus; test: Ratio of the number of responders to the number of animals tested; 2/8; format: functional
[8] = Acute toxicity after intraperitoneal dose at 50 mg/kg in mice; format: organism-based; parameters: dose 50 mg/kg, route intraperitoneal; conditions: mouse, in vivo, ip, read-out: Lethality; procedure, shortened: as §4
Mus musculus [9] = species on record: Mus musculus; test: Ratio of the number of responders to the number of animals tested; 4/8; format: functional
[10] = Acute toxicity after intraperitoneal dose at 100 mg/kg in mice; format: organism-based; parameters: dose 100 mg/kg, route intraperitoneal; conditions: mouse, in vivo, ip, read-out: Lethality; procedure, shortened: as §4
Mus musculus [11] = species on record: Mus musculus; test: Ratio of the number of responders to the number of animals tested; 7/8; format: functional
Mus musculus [12] = species on record: Mus musculus; test: Ratio of the number of responders to the number of animals tested; 0/8; format: functional
Mus musculus [13] = species on record: Mus musculus; test: Ratio of the number of responders to the number of animals tested; 5/8; format: functional
[14] = Acute toxicity after intraperitoneal dose at 4 mg/kg in mice; format: organism-based; parameters: dose 4 mg/kg, route intraperitoneal; conditions: mouse, in vivo, ip, read-out: Lethality; procedure, shortened: as §4
Mus musculus [15] = test: Latency time measured by mouse hot plate test after subcutaneous at 200 mg/kg in experiment 2; format: functional; procedure, shortened: as §2
Mus musculus [16] = test: Latency time measured by mouse hot plate test after subcutaneous administration at 200 mg/kg in experiment 3; format: functional; procedure, shortened: as §2
Mus musculus [17] = test: Latency time measured by mouse hot plate test after subcutaneous administration at 200 mg/kg in experiment 1; format: functional; procedure, shortened: as §2
Rattus norvegicus [18] = test: Percentage analgesia by using rat hot plate test after oral administration at 300 mg/kg; format: functional; procedure, shortened: as §1
Mus musculus [19] = species on record: Mus musculus; test: Ratio of the number of responders to the number of animals tested; 6/6; format: functional
[20] = Acute toxicity after intraperitoneal dose at 50 mg/kg; format: organism-based; parameters: dose 50 mg/kg, route intraperitoneal; conditions: mouse, in vivo, ip, read-out: Lethality; procedure, shortened: as §4
Mus musculus [21] = species on record: Mus musculus; test: Ratio of the number of responders to the number of animals tested; 5/5; format: functional
Rattus norvegicus [22] = test: Percentage analgesia by using rat hot plate test after oral administration at 150 mg/kg; format: functional; procedure, shortened: as §1
Mus musculus [23] = species on record: Mus musculus; test: Ratio of the number of responders to the number of animals tested; 8/8; format: functional
Mus musculus [24] = test: as §3; format: functional; procedure, shortened: as §4
[25] = Acute toxicity after intraperitoneal dose at 400 mg/kg in mice; format: organism-based; parameters: dose 400 mg/kg, route intraperitoneal; conditions: mouse, in vivo, ip, read-out: Lethality; procedure, shortened: as §4
[26] = Acute toxicity after intraperitoneal dose at 8 mg/kg in mice; format: organism-based; parameters: dose 8 mg/kg, route intraperitoneal; conditions: mouse, in vivo, ip, read-out: Lethality; procedure, shortened: as §4
Mus musculus [27] = species on record: Mus musculus; test: Ratio of the number of responders to the number of animals tested; 6/7; format: functional
Procedure, shortened: (§5)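 Male CF-1 mice, 8 per group, dosed sc in 0.2 mL ethanol/Tween-80/saline (10/10/80). Latency read on a copper hot plate held at 55 ± 0.5 °C, with a pretest latency of about 5 s; reported as mean latency (s) ± SD. A responder is an animal whose latency exceeds the vehicle-control mean plus 2 SD; response = responders/animals tested.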

Mus musculus [28] = test: Latency time measured by mouse hot plate test after subcutaneous administration at 40 mg/kg; format: functional; procedure, shortened: as §5

SMILES | Inhibition (Mus musculus [1]) | Analgesia (Rattus norvegicus [2]) | Latency (Mus musculus [3]) | further results
CCCC/C=C/C/C=C\CCCCCCCCC(=O)NCc1ccc(O)c(OC)c1.CCCCC/C=C/C=C\CCCCCCCCC(=O)NCc1ccc(O)c(OC)c1 | 66.8% | 34% | >36.6 | mortality [4]: 0%; Response (Mus musculus [5]): 6
CCCCCCCCCCNC(=O)Cc1ccc(O)c(OC)c1 | 58.1% |  | 5.3 | mortality [6]: 100%
CCCCCCCC#CCCCCCCCCC(=O)NCc1ccc(O)c(OC)c1 | 50.3% | 15% | >18.6 | mortality [4]: 70%; Response (Mus musculus [7]): 2
COc1cc(CNC(=O)CCCCCc2ccccc2)ccc1O | 57.6% |  | 6.2 | mortality [8]: 70%
CCCC(=O)NCc1ccc(O)c(OC)c1 | 3.2% |  | 10.8 | Response (Mus musculus [9]): 4; mortality [10]: 40%
CCCCCCCCCNC(=O)Cc1ccc(O)c(OC)c1 | 80.7% |  | 22.3 | mortality [6]: 86%
CCCCCCCCCC/C=C\CCCCCC(=O)NCc1ccc(O)c(OC)c1 | 68.4% | 37% | 46.1 | mortality [4]: 30%
CCCCCCCCCCCCNC(=O)Cc1ccc(O)c(OC)c1 | 55.3% |  | 5 | mortality [8]: 0%
CCCCCCCCCCC(=O)NCc1ccc(O)c(OC)c1 | 29.6% |  | 47.7 | Response (Mus musculus [11]): 7; mortality [8]: 80%
CCCCCCCC/C=C\CCCCCCCCNC(=O)Cc1ccc(O)c(OC)c1 | 95.5% | 74% | 27.9 | Response (Mus musculus [11]): 7; mortality [4]: 50%
CCCCCCCC/C=C\CCCCCCCCCCCCCC(=O)NCc1ccc(O)c(OC)c1 | 48% |  | 6.1 | Response (Mus musculus [12]): 0
COc1cc(CNC(=O)CCCCCCc2ccccc2)ccc1O | 46.2% | 1% | 6.8 | mortality [8]: 60%
CCCCC(=O)NCc1ccc(O)c(OC)c1 | 24.2% |  | 9.6 | mortality [10]: 60%; Response (Mus musculus [7]): 2
C=CCCCCCCCCNC(=O)Cc1ccc(O)c(OC)c1 | 98.9% | 29% | 32.4 | Response (Mus musculus [13]): 5; mortality [10]: 90%
CCCCCCC/C=C/CCCCCCCCC(=O)NCc1ccc(O)c(OC)c1 | 10.9% | 37% | 7.1 | Response (Mus musculus [12]): 0; mortality [4]: 60%
CCCCCCCCNC(=O)Cc1ccc(O)c(OC)c1 | 89.1% |  |  | mortality [14]: 50%; Latency (Mus musculus [15]): >60; Latency (Mus musculus [16]): 32.3; Latency (Mus musculus [17]): 58.7; Analgesia (Rattus norvegicus [18]): 7%
CCCCCCCCCCCCCCCCCC(=O)NCc1ccc(O)c(OC)c1 | 11.3% | 3% | 5.9 | Response (Mus musculus [12]): 0; mortality [8]: 0%
CCCCCCCC(=O)NCc1ccc(O)c(OC)c1 | 45.8% |  | >51.3 | mortality [8]: 90%; Response (Mus musculus [19]): 6
COc1cc(CC(=O)NC2CCCCCCC2)ccc1O | 34.7% | 4% | 34.2 | mortality [4]: 80%; Response (Mus musculus [19]): 6
CCCCCCCCCCCC(=O)NCc1ccc(O)c(OC)c1 | 48.1% |  | 9.9 | Response (Mus musculus [12]): 0; mortality [6]: 25%; mortality [20]: 100%
C#CCCCCCCCCC(=O)NCc1ccc(O)c(OC)c1 | 36.4% | 15% | 17.1 | mortality [8]: 90%
CCCCCCCCCC(=O)NCc1ccc(O)c(OC)c1 | 71.4% |  | >43 | Response (Mus musculus [21]): 5; mortality [8]: 80%
CCCCCc1ccc(C(=O)NCc2ccc(O)c(OC)c2)cc1 | 9.3% |  | 6.9 | mortality [8]: 60%
CCCCCCCC[C@H]1O[C@H]1CCCCCCCC(=O)NCc1ccc(O)c(OC)c1 | 54.5% | 5% | 13.5 | mortality [4]: 40%
CCCC/C=C/CCCCCCCC(=O)NCc1ccc(O)c(OC)c1 |  | 22% |  | 

SMILES | Inhibition (Mus musculus [1]) | Analgesia (Rattus norvegicus [2]) | Latency (Mus musculus [3]) | further results
CCCCCC/C=C\CCCCCCCCNC(=O)Cc1ccc(O)c(OC)c1 |  | 88% |  | 
CCCCCCCC/C=C\CCCCCCCNC(=O)Cc1ccc(O)c(OC)c1 |  | 66% |  | 
CCCC/C=C\CCCCCCCCNC(=O)Cc1ccc(O)c(OC)c1 |  | 74% |  | 
CCCCCCNC(=O)Cc1ccc(O)c(OC)c1 | -5.8% |  | 40.7 | 
CCCCC/C=C\C/C=C\CCCCCCCCNC(=O)Cc1ccc(O)c(OC)c1 |  | 89% |  | 
CCCCCCCC/C=C/CCCCCCCCNC(=O)Cc1ccc(O)c(OC)c1 |  | 95% |  | 
CCCCCC/C=C\CCCCCCCCCCNC(=O)Cc1ccc(O)c(OC)c1 |  |  |  | Analgesia (Rattus norvegicus [22]): 62%
CCCCCC(=O)NCc1ccc(O)c(OC)c1 | 33.6% |  | 16.8 | Response (Mus musculus [9]): 4; mortality [8]: 60%
CCCCCCC(=O)NCc1ccc(O)c(OC)c1 | 33.7% |  | 29.8 | mortality [8]: 85%; Response (Mus musculus [5]): 6
CCCCCCCNC(=O)Cc1ccc(O)c(OC)c1 | 69.4% |  | 41.1 | mortality [6]: 100%
CCCCCCCCCC(C)CCCCCCCC(=O)NCc1ccc(O)c(OC)c1 (centres undefined) | 88.3% |  | 26.9 | Response (Mus musculus [9]): 4; mortality [10]: 40%
CCCCCCCCCC/C=C/CCCCCC(=O)NCc1ccc(O)c(OC)c1 | 26.7% | 27% | 11.5 | mortality [4]: 60%; Response (Mus musculus [7]): 2
COc1cc(CNC(=O)CCCCc2ccccc2)ccc1O | 56.4% |  | 12.2 | mortality [8]: 90%
CCCCCCC/C=C\CCCCCCCCCC(=O)NCc1ccc(O)c(OC)c1 | 76.9% | 43% | 35.7 | mortality [4]: 40%
C=C(CCCCCCCCC)CCCCCCCC(=O)NCc1ccc(O)c(OC)c1 | 96.2% | 67% | >22.8 | mortality [4]: 60%; Response (Mus musculus [7]): 2
CCCCCCCCCCCCCC/C=C\CC(=O)NCc1ccc(O)c(OC)c1 |  |  | 7.5 | Response (Mus musculus [12]): 0
CCCCC/C=C\CCCCCCCCCCC(=O)NCc1ccc(O)c(OC)c1 | 60% |  | >39.9 | Response (Mus musculus [23]): 8; mortality [4]: 30%
CCCCC/C=C\CCCCCCCCC(=O)NCc1ccc(O)c(OC)c1 | 79.3% |  | >48.8 | Response (Mus musculus [11]): 7; mortality [4]: 10%
CCCCCCC/C=C\CCCCCCCCCCCCC(=O)NCc1ccc(O)c(OC)c1 | 29% |  |  | mortality [4]: 0%
CCCCCCCCCC(=O)CCCCCCCC(=O)NCc1ccc(O)c(OC)c1 |  |  | 11.2 | 
CCCCCCCC[C@H]1O[C@@H]1CCCCCCCC(=O)NCc1ccc(O)c(OC)c1 | 26% |  | 10.7 | Lethality (Mus musculus [24]): 60%
CCCCCCC/C=C\CCCCCCCCC(=O)NCc1ccc(O)c(OC)c1 | 81.7% | 69% | >38.5 | Response (Mus musculus [11]): 7; mortality [25]: 30%
COc1cc(CNC(=O)CCCc2ccccc2)ccc1O | 40.9% |  | 5.6 | mortality [8]: 75%
CCCCCCCCC(=O)NCc1ccc(O)c(OC)c1 [NONIVAMIDE] | 72.3% | 17% | >31.2 | Response (Mus musculus [23]): 8; mortality [26]: 50%
COc1cc(CNC(=O)CCCC/C=C\C(C)C)ccc1O [ZUCAPSAICIN] | 79.5% | 0% |  | Response (Mus musculus [27]): 6; Latency (Mus musculus [28]): >39.9
